Laboratory results reported in article PMC12394899 (RSC Medicinal Chemistry, 2025).

Legend:
[1] = tested on: MDA-MB-231 cells; experiment: MTT assay, MDA-MB-231; format: cell-based; details: Homo sapiens, MDA-MB-231, 48 h, read-out: MTT IC50
Method in brief: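 TNBC cells maintained in DMEM with 10% FBS at 37 °C, 5% CO2. About 10 000 cells/well seeded and exposed to test compound at 0.5–80 μM for 48 h, with 0.1% DMSO medium as control. MTT (1 mg mL−1) added for 4 h at 37 °C. Formazan dissolved in DMSO for 30 min at room temperature. Absorbance read at 540 nm.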

[2] = biological target: T1, rat α2,3-O-sialyltransferase ST3GAL1 (Rattus norvegicus, UniProt Q6H8N0); details: cited from earlier work
T1 sequence (Q6H8N0 1-340): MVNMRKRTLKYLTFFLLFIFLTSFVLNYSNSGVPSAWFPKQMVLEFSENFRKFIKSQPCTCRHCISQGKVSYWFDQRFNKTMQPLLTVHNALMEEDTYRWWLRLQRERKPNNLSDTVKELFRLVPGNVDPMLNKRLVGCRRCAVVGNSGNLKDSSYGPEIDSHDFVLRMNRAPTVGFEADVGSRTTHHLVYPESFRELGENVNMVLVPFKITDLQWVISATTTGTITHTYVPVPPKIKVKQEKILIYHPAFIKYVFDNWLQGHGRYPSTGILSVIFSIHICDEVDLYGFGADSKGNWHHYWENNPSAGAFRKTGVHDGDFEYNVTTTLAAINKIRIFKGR

| IC50 [1] [µM] | SMILES | ST3GAL1 % Inhibition at 500 μM [2] [%] |
| --- | --- | --- |
| 40 to 80 | c1ccc2c(Cc3c[nH]c4ccccc34)c[nH]c2c1 [3,3′-DIM, 3,3′-diindolylmethane] | – |
| – | C[C@H](CCC(=O)O)[C@H]1CC[C@H]2[C@@H]3CC[C@@H]4C[C@H](O)CC[C@]4(C)[C@H]3CC[C@]12C [LCA, Lithocholic acid] | 53 |
